Experimental data gathered from unrelated publications.
Lines come from different studies, so protocols differ.
Target: Dual specificity mitogen-activated protein kinase kinase 2 (MAP2K2, Homo sapiens, UniProt P36507)

The activity vs control of `CC(C)S(=O)(=O)c1ccc2nccc(Nc3ccc4sc(C5CCCC5)nc4c3)c2c1` is reported as 98% (enzyme activity, inhibitor; 1 µM).
`C=CC(=O)N1CCC([C@@H]2CCNc3c(C(N)=O)c(-c4ccc(Oc5ccccc5)cc4)nn32)CC1` gave an inhibition of 99% (enzyme activity, inhibitor; 1 µM).
`Cc1cc(O)c(-c2ccc([C@@H](C)CN(C)C)cc2)c2c1[nH]c(=O)c1sccc12` gave an inhibition of 24.2% (enzyme activity, inhibitor; 0.1 µM).
The inhibition of `CO[C@@H]1[C@H](N(C)C(=O)c2ccccc2)C[C@H]2O[C@]1(C)n1c3ccccc3c3c4c(c5c6ccccc6n2c5c31)C(=O)NC4` is reported as 20% (enzyme activity, inhibitor; 1 µM).
The remaining binding of `CN1CCN(C(=O)c2ccc(NC(=O)Nc3ccc(N(C)c4ccnc(Nc5ccc(CS(C)(=O)=O)cc5)n4)cc3)cc2)CC1` is reported as 40% (binding, competition with immobilised ligand; 1 µM).
`C#Cc1cc(-c2cc(Nc3nc(N[C@@H](C)c4ccc(F)cn4)ncc3Cl)n[nH]2)ccc1C=O` gave an inhibition of 20.9% (enzyme activity, inhibitor; 0.2 µM).
`COc1ccc2[nH]c3c4[nH]c5ccc(OC)cc5c4c4c(c3c2c1)C(=O)NC4=O` gave a remaining binding of 59% (binding, competition with immobilised ligand; 1 µM).
For `CCCCC(=O)Nc1ccc(-c2ccc3ncn(CCC)c(=O)c3c2)cn1`, the remaining binding was 68% (binding, competition with immobilised ligand; 0.5 µM).
`N#Cc1ccc(NC(=O)Nc2ccccc2)cc1` gave a remaining binding of 64% (cell-free assay, competition with immobilised ligand; 25 µM).
`COc1ccc2oc(-c3ccc4nc(N)oc4c3)c/c(=N\c3ccccc3NC(=O)CCN)c2c1` gave a remaining binding of 106% (binding; 1 µM).
